Published values from different studies.
Protocols differ between the studies behind these lines.
Target: Tyrosine-protein kinase Fes/Fps (FES, Homo sapiens, UniProt P07332)

SMILES	test	setting	measurement	result
CC1=C(C#N)[C@@H](c2ccc3[nH]nc(C)c3c2)C(C#N)=C(c2ccc(Cl)cc2)N1	cell-free assay, competition with immobilised ligand	1 µM	remaining binding	100%
O=c1cc(-c2cccc3c2Sc2ccccc2S3)oc(N2CCOCC2)c1	enzyme activity, inhibitor	0.5 µM	remaining activity	104%
CCC(=O)N[C@@H]1CC[C@H](C(=O)N(C)c2ccc(-c3nc4ccccc4o3)cc2)C1	cell-free assay, competition with immobilised ligand	1 µM	remaining binding	96%
O=C(Nc1cnn(-c2csc(C(=O)NC3COC3)c2)c1)Nc1ccccc1Cl	enzyme activity, inhibitor	5 µM	remaining activity	99.3%
CC(C)(C)c1nc(-c2cccc(NS(=O)(=O)c3c(F)cccc3F)c2F)c(-c2ccnc(N)n2)s1	enzyme activity, inhibitor, radiometric	1 µM	remaining activity	88%
C[C@@H]1CN(c2cc(-c3n[nH]c4ccc(OC5(C)CC5)cc34)ncn2)C[C@H](C)O1	cell-free assay, competition with immobilised ligand	0.1 µM	remaining binding	87%
c1nc2c(Nc3ccc4c(c3)OCCO4)nc(Nc3ccc4c(c3)OCCO4)nc2[nH]1	enzyme activity, inhibitor	10 µM	activity vs control	62%
Cc1sc(C(=O)NC2COC2)cc1-n1cc(NC(=O)Nc2c(F)cccc2Cl)cn1	enzyme activity, inhibitor	10 µM	remaining activity	93.7%
Cc1cc(NC(=O)c2cccc3cc(-c4cccc5[nH]nc(N)c45)ccc23)ccc1F	enzyme activity, inhibitor	0.1 µM	activity vs control	97%
CNCc1ccc(-c2cc(-c3nc(-c4ccc(S(=O)(=O)C(C)C)cc4)cnc3N)on2)cc1	enzyme activity, inhibitor	0.4 µM	inhibition	0%
Cc1cnc(NC2CCOCC2)nc1-n1cnc(C(=O)NC(CN)c2cc(F)cc(Cl)c2)c1 (stereo not shown)	enzyme activity, inhibitor, radiometric	1 µM	remaining activity	102%
C=CC(=O)Nc1cc(Nc2nccc(Nc3cc(Cl)c(F)cc3C(C)(C)O)n2)c(OC)cc1N1CC[C@@H](N(C)C)C1	enzyme activity, inhibitor	1 µM	inhibition	65%
CCN(CC)c1ccc(C2=NNC(=O)CC2C)cc1[N+](=O)[O-] (stereo not shown)	enzyme activity, inhibitor	10 µM	remaining activity	103%
COc1cc2ncnc(Nc3ccc(Oc4ccccc4)cc3C)c2cc1OC	enzyme activity, inhibitor	1 µM	inhibition	27%
NS(=O)(=O)c1cc(NC(=O)Cc2ccccc2)ccc1Oc1cccc(Cl)c1	cell-free assay, competition with immobilised ligand	1 µM	remaining binding	92%
CC/C(=N\NC(=O)NCc1cccc(O)c1)c1ccc(O)c(C)c1O	enzyme activity, inhibitor	0.1 µM	inhibition	1.2%
CS(=O)(=O)N1CCCC(NC(=O)[C@H](CCC2CCCCC2)NC(=O)c2ccc(CNC(=O)c3cnc4ccccn34)cc2)C1 (stereo partly shown)	cell-free assay, competition with immobilised ligand	0.1 µM	remaining binding	100%
Nc1ncnc2occ(-c3ccc(NC(=O)Nc4cc(C(F)(F)F)ccc4F)cc3)c12	cell-free assay, inhibitor	20 µM	remaining signal	4.1%
O=C(O)[C@@H]1[C@@H](Cn2nnc3ccccc3c2=O)CC[C@H]1C(=O)c1ccc(OCCC2CCOCC2)cc1	cell-free assay, competition with immobilised ligand	1 µM	remaining binding	100%
CCCS(=O)(=O)Nc1ccc(F)c(C(=O)c2c[nH]c3ncc(-c4ccc(Cl)cc4)cc23)c1F	enzyme activity, inhibitor	1 µM	inhibition	< 20%
C[C@@H]1CN(c2cc(-c3nn(C)c4ccc(OC5(C)CC5)cc34)ncn2)C[C@H](C)O1	cell-free assay, competition with immobilised ligand	1 µM	remaining binding	93%
O=C1Nc2ccc(Cl)cc2C1=Cc1cc(Cl)c(O)c(Cl)c1	cell-free assay	0.5 µM	remaining signal	93.7%
